In the library only some 1.6% were active in any assay of this set; here they are far more common.
C8 TRAIL sens: viability loss with TRAIL in NB7+C8 cells, primary screen, TRAIL sensitizer project, cell-based, ATPlite luminescence; inhibition (viability loss, TRAIL sensitization), % at 10 µM; hit rate 1% among 360,000; AID 624354, 2012;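 active = compounds causing at least 50% loss of cell viability in the single-dose screen, relative to plate controls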
FLuc inh counter: firefly luciferase enzyme inhibitors, primary screen, artefact control for luciferase-based inhibitor screens, biochemical, luminescence, ATPLite; AID 1006, 2008; 10 min; inhibition, % at 10 µM; Luciferin 4-monooxygenase (Photinus pyralis), P08659; hit rate 1.5% among 200,000;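 active = inhibition above about 50% when tested at 10 µM, limit read from the data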
Target sequence (P08659 whole entry, looked up): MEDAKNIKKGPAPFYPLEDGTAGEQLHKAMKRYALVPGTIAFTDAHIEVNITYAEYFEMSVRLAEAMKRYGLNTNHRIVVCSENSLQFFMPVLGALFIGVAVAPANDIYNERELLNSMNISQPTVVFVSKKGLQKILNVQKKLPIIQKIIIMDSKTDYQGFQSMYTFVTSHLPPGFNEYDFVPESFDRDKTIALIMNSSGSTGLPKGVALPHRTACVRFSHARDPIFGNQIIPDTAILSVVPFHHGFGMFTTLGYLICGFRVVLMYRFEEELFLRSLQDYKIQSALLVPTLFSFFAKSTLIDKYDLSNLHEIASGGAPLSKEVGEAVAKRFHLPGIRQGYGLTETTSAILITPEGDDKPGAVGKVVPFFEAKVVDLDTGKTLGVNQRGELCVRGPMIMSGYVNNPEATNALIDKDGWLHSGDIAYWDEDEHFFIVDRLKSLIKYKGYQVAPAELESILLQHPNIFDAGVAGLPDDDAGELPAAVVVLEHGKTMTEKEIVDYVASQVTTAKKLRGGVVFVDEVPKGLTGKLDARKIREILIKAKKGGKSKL
Platelet DG rel: inhibitors of platelet dense granule secretion, primary screen, cell-based, MLPCN, human platelets; human platelet-rich plasma, SFLLRN dense granule ATP release, luminescence; inhibition, %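 (compounds screened at 7.5 µM in platelet-rich plasma)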; hit rate 0.22% among 300,000; AID 1663, 2009;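 active = mean replicate score, as percent of positive control, at or above 50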
PPC-1+TRAIL kill: compounds killing PPC-1 cancer cells with TRAIL present, primary screen, TRAIL potentiator project, ATPLite luminescence, uHTS; PPC-1 cells + TRAIL, ATPLite viability luminescence; cell killing (% activity), % at 4 µM or 5 µM; hit rate 0.41% among 220,000;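 active = cell killing above 50% in the first pass at 4 µM, then a duplicate retest at 5 µM averaging 50% or more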;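 also: plate controls were cells with TRAIL plus DMSO for no effect and medium-only wells lacking cells for full effect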
FLuc act counter: FLuc activators, initial screening, artefact control for FLuc-dependent activation tests, biochemical, ATPlite luminescence; 200,000 tested, under 10 active; ATPlite luciferase biochemical, 10 min; 0 = ATP-free wells, 1 = DMSO control; AID 1027, 2008; Luciferin 4-monooxygenase (Photinus pyralis), P08659; activation factor at 10 µM;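 active = luciferase activation factor, scaled between plate controls, of at least 2 with compound at 10 µM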
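System: Luciferase/luciferin detection reagent, cell-free biochemical luciferase assay | Medium: PBS buffer for ATP | Dosing: Test compounds dosed from 2 mM stocks in 100% DMSO | Timing: 10 min at ambient temperature | Signal: Luminescence measurement of luciferase light output | Evaluation: Luciferase activation, seen as luminescence increase over controls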
Starred values were filed as active, the others as inactive; nt = not tested or not shown.

SMILES	C8 TRAIL sens	FLuc inh counter	Platelet DG rel	PPC-1+TRAIL kill	FLuc act counter
C#CCN(C[C@@H]1[C@@H](OC(=O)Nc2cccs2)[C@@H](OC(=O)Nc2cccs2)Cn2c(=O)ccc(=O)n21)S(=O)(=O)c1ccc(C)cc1	86*	nt	nt	nt	nt
O=[N+]([O-])c1ccc(/C=C/c2ccc3cccc(O)c3n2)cc1	47	nt	-8	nt	nt
CCCCCCCCCCCCCCC[C@@H](O)[C@@H](N)CO	95*	nt	nt	nt	nt
O=C(Cn1ncc(Cl)c(Cl)c1=O)NC1CCCCC1	96*	nt	nt	nt	nt
OC(c1cccc(Cl)c1)c1nc(/C=C/c2ccccc2)cs1 (stereo not drawn)	-18	nt	nt	nt	nt
CC(c1ccc2ccccc2c1)c1ccccc1C(=O)O (stereo not drawn)	-13	nt	nt	nt	nt
COc1ccc(/C=C2\OC(=O)c3c(OC)cccc32)cc1OC	13	50*	4	-4	0.5
COc1ccc(-c2ccc3ccccc3n2)cc1	58*	72*	4	43	0.3
CC(=O)Oc1ccc(-c2cc3c(OC(C)=O)cc(OC(C)=O)cc3oc2=O)cc1	20	nt	58*	nt	nt
COc1ccc(/C=N/Nc2nc3ccccc3o2)cc1O	47	66*	22	44	0.3
COCCCN(Cc1cc(OC)c(OC)c(OC)c1)C(=S)Nc1cccc(SC)c1	7	nt	nt	nt	nt
Cc1cc(=O)[nH]c2ccc(S(=O)(=O)NC3CCCCC3)cc12	-9	nt	63*	nt	nt
CCCS(=O)(=O)c1cnc(C2COc3ccccc3O2)nc1N (stereo not drawn)	40	nt	66*	nt	nt
COC(=O)c1ccc(N/C=C/C(=O)c2ccccc2)cc1	55*	nt	36	nt	nt
COc1cc(OC)c(C(=O)O/N=C(\N)c2ccccn2)cc1OC	2	nt	3	nt	nt
CC(=O)Nc1ccc(NC(=O)c2nc(S(=O)(=O)Cc3cccc(C)c3)ncc2Cl)cc1	90*	nt	0	nt	nt
CCOC(=O)[C@]12CCC=C1N(Cc1cccc3ccccc13)C(=O)[C@H](CC(=O)NCCCN1CCCC1=O)C2	-2	nt	nt	nt	nt
CCCCCCc1nc2nc(Cl)c(Cl)nc2[nH]1	27	nt	nt	nt	nt
CC(C)N(CC(=O)Nc1ccc(Cl)cc1C(F)(F)F)C(=O)CCl	95*	-4	-3	24	1
O=C1Nc2ccccc2/C1=N\N=C\c1ccc(O)c(O)c1	57*	nt	2	30	nt
CCOC(=O)c1c(N)sc(C(N)=O)c1C	-14	-3	-1	-12	1
CC(O)(c1cccc(F)c1)c1nc(-c2ccc3ccccc3c2)cs1 (stereo not drawn)	-5	nt	nt	nt	nt
CCc1nc2c(OCc3ccc4c(c3)OCO4)cccn2c1N(C=O)Cc1ccc(OC)cc1	5	nt	nt	nt	nt
O=C1NC[C@@H](CCCCN2C[C@H](Cc3ccccc3)N(CCc3ccc(O)cc3)C(=O)C2=O)N(CC2CCCCC2)C1=O	-13	nt	nt	nt	nt
COc1cccc(NC(=O)C2(C)CCN2Cc2ccc(SC)cc2)c1 (stereo not drawn)	-8	nt	nt	nt	nt
SMILES	C8 TRAIL sens	FLuc inh counter	Platelet DG rel	PPC-1+TRAIL kill	FLuc act counter
COC(=O)c1c(-c2ccccc2)csc1N1C(=O)Nc2ccccc2N1O	23	71*	-11	9	0.3
Clc1ccc2c(c1)[C@H]1OCC[C@H]1[C@@H](c1ccco1)N2	12	59*	16	14	0.4
Cc1ccc(C(=O)NC2CCc3ccccc3C2=O)cc1 (stereo not drawn)	27	62*	0	30	0.4
CCOC(=O)[C@]12CCCC=C1N(Cc1cccc3ccccc13)C(=O)[C@H](CC(=O)N1CCCC1)C2	1	nt	nt	nt	nt
NC(=O)c1cccc(-c2coc3c(C(=O)NCc4ccccc4)cccc23)c1	4	nt	nt	nt	nt
CC1(C)N=C(N)N=C(N)N1c1ccc(CCCCc2ccccc2)cc1	65*	nt	nt	nt	nt
CCN(CC)c1ccc(/C=N/NC(=O)c2ccccn2)cc1	65*	nt	4	20	nt
CC(=O)C1=CCC(c2ccco2)N(S(=O)(=O)c2ccc(C)cc2)C1 (stereo not drawn)	-10	nt	nt	nt	nt
CCN(CC)c1ccc(/C=N/NC(=O)c2c[nH]c3ccccc23)cc1	23	13	-5	9	0.9
CC1=C(C(=O)N(C)C)CC(CC(=O)NCc2cccs2)C(=O)N1CCC1=CCCCC1 (stereo not drawn)	3	nt	nt	nt	nt
COC(=O)c1ccc(CSc2nnc(N)s2)cc1	-2	4	75*	13	1
CC(=O)Nc1cccc(-c2ccnc3c2CC(C)(C(=O)NCc2ccncc2)O3)c1 (stereo not drawn)	9	nt	nt	nt	nt
CCOc1ccc(C(=O)O/N=C(\N)c2ccccn2)cc1OCC	79*	nt	18	nt	nt
CC(C)(C)C(Cn1ccnc1)NC(=O)c1ccc2nc(C3CC3)oc2c1 (stereo not drawn)	2	nt	58*	nt	nt
O=C(CC[C@H]1O[C@@H](n2cnc3c(NC(=O)c4ccccc4)ncnc32)[C@H](O)[C@@H]1O)NCc1cccc2ccccc12	8	nt	nt	nt	nt
CC(C)c1ccc(N=C2N=C(N)c3ccccc32)cc1	57*	nt	-3	40	nt
Cn1cc(-c2nnc(-c3ccccc3)o2)c2ccccc21	40	59*	1	47	0.4
CC1=C(C(=O)N2CCCCCC2)CC(CC(=O)NCCCCc2ccccc2)C(=O)N1CCC1=CCCCC1 (stereo not drawn)	26	nt	nt	nt	nt
NC(=O)c1ccsc1NC(=O)c1coc2ccccc2c1=O	52*	71*	0	29	0.3
CSc1ccc(CNC(=O)C2(C)CCCN2CC(C)C)cc1 (stereo not drawn)	-10	nt	nt	nt	nt
CC(C)CNC(=O)C1(C)CCCN1C(=O)c1cccnc1 (stereo not drawn)	-9	nt	nt	nt	nt
CCCOc1ccc(-c2nc(N3CCN(C)CC3)c3ccccc3n2)cc1	66*	nt	-7	nt	nt
COc1ccc2nc(NC(=O)c3ccco3)sc2c1	67*	nt	nt	nt	nt
Cc1nc2cc(Nc3ccncc3)ccc2s1	-16	-3	56*	0	1
C/C(=N/OC(=O)c1cccc(Cl)c1)c1nccs1	1	55*	0	14	0.5
